Results taken from paper PMC7644341 (Journal of natural products, 2020).
Marks after values point to notes of the source that are not given here. Values belong to the molecule of their own block, whether it stands above or below them.

What was measured:
[1] = system: A549 human lung cancer cell line; assay: Differential cytotoxicity
[2] = Non-enzymatic stability; assay type: physicochemical; conditions: for percent BAPC hydrolysis/cleavage (non-enzymatic) in phosphate buffer: pH 7.4, 48 h
[3] = system: tubulin; assay: Inhibition of [3H]colchicine binding to tubulin; conditions: 1.0 μM tubulin, 5.0 μM [3H]colchicine
Summary of the method: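 Incubation was 10 min at 37 °C, when control binding is about 50% complete. Bound ligand was collected on paired filters and scintillation-counted at least 18 h later. Counts were corrected for filter-bound colchicine without tubulin, and percent inhibition was calculated against no-inhibitor controls.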

[4] = system: 4T1-luc tumors; assay: H&E histology of harvested tumors; assay type: in vivo, BALB/c mice; conditions: 180 mg/kg IP
Summary of the method: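 4T1-luc orthotopic mammary fat pad tumors in female BALB/cJ mice were dosed once IP with test compound (180 mg/kg in DPS vehicle). Tumors were harvested at 72 h, or after further imaging at 96 h, when survivors were killed by cervical dislocation under isoflurane. They were stained with hematoxylin and eosin. Each tumor's histology was matched to its BLI response.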

[5] = system: orthotopic 4T1-luc breast tumors; assay: In vivo dynamic bioluminescence imaging; set-up: species or system BALB/c mice; conditions: 180 mg/kg IP single dose
Summary of the method: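 Cells: 4T1-luc, firefly luciferase-expressing, grown in RPMI1640 with 10% FBS. 10⁶ cells in PBS with 30% Matrigel were implanted into the left upper ventral mammary fat pad of female BALB/cJ mice and grown 11 days to 10–12 mm. Baseline BLI was taken under 2% isoflurane after SC D-luciferin (120 mg/kg). Then a single IP dose of test compound was given (180 mg/kg in DPS, n=3), with vehicle and combretastatin A-4 phosphate (120 mg/kg) controls. Imaging (~20 min) was repeated at 4, 24 and 48 h with fresh luciferin, comparing area under the light-emission curve.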

[6] = biological target: T1, Rat NADPH-cytochrome P450 oxidoreductase (POR) supersomes (Rattus norvegicus, UniProt P00388); assay: NADPH-cytochrome P450 oxidoreductase cleavage assay; assay type: in vitro ADME; conditions: for percent BAPC cleavage by POR: 90 min, anaerobic, 37 °C, NC = no cleavage observed
T1 sequence (P00388 1-678): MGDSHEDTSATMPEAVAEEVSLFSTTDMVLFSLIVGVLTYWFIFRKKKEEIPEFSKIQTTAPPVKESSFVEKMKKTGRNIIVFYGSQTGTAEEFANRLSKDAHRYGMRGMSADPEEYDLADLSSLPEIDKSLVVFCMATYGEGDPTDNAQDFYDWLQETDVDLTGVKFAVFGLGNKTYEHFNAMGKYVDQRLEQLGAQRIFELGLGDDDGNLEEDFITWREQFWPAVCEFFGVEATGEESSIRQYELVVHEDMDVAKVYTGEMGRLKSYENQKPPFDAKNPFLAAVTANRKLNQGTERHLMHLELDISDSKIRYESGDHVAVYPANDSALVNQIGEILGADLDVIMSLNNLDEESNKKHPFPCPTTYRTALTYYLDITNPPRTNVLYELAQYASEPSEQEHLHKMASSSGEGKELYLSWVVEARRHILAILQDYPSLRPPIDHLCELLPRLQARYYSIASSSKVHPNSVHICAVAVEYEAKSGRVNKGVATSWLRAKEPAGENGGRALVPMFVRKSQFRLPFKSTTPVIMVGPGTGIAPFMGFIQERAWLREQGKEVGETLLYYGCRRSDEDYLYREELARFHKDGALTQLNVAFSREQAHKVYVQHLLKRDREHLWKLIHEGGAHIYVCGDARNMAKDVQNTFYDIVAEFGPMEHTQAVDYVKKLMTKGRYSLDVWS

Molecule: Br.O=[N+]([O-])c1nccn1CC(O)CNCCBr (centres unmarked) [RB6145]
hypoxia cytotoxicity ratio (HCR) ([1]; A549, GI50 oxic versus anoxic, drug removal step omitted): >3.7

Molecule: Nc1n[n+]([O-])c2ccccc2[n+]1[O-] [Tirapazamine]
hypoxia cytotoxicity ratio (HCR) ([1]; assays in which drug was washed out after 4 h): > 62

percent BAPC hydrolysis/cleavage (non-enzymatic) in phosphate buffer [2]: 0%
Molecule: COc1cc(/C=C\c2ccc(OC)c3c2OC(c2ccc([N+](=O)[O-])s2)O3)cc(OC)c1OC (centres unmarked) [compound 35, (Z)-4-Methoxy-2-(5-nitrothiophen-2-yl)-7-(3,4,5-trimethoxystyryl)-benzo[d][1,3]dioxole]

Molecule: COc1cc(/C=C\c2ccc(OC)c3c2OC(C)(c2ccc([N+](=O)[O-])s2)O3)cc(OC)c1OC (centres unmarked) [compound 36, (Z)-4-Methoxy-2-methyl-2-(5-nitrothiophen-2-yl)-7-(3,4,5-trimethoxystyryl)-benzo[d][1,3]dioxole]
percent BAPC hydrolysis/cleavage (non-enzymatic) in phosphate buffer [2]: 0%

Molecule: COc1ccc(/C=C\c2cc(OC)c(OC)c(OC)c2)c(OCc2ccc([N+](=O)[O-])s2)c1O [compound 37, (Z)-6-Methoxy-2-((5-nitrothiophen-2-yl)methoxy)-3-(3,4,5-trimethoxystyryl)phenol]
percent BAPC hydrolysis/cleavage (non-enzymatic) in phosphate buffer [2]: 0^b %

Molecule: COc1ccc(/C=C\c2cc(OC)c(OC)c(OC)c2)c(OC(C)c2ccc([N+](=O)[O-])s2)c1O (centres unmarked) [compound 38, (Z)-6-Methoxy-2-(1-(5-nitrothiophen-2-yl)ethoxy)-3-(3,4,5-trimethoxystyryl)phenol]
percent BAPC hydrolysis/cleavage (non-enzymatic) in phosphate buffer [2]: 0.5^c %

Molecule: COc1cc(/C=C\c2ccc(OC)c(OCc3ccc([N+](=O)[O-])s3)c2O)cc(OC)c1OC [compound 39, (Z)-3-Methoxy-2-((5-nitrothiophen-2-yl)methoxy)-6-(3,4,5-trimethoxystyryl)phenol]
percent BAPC hydrolysis/cleavage (non-enzymatic) in phosphate buffer [2]: 0^b %

Molecule: COc1cc(/C=C\c2ccc(OC)c(OC(C)c3ccc([N+](=O)[O-])s3)c2O)cc(OC)c1OC (centres unmarked) [compound 40, (Z)-3-Methoxy-2-(1-(5-nitrothiophen-2-yl)ethoxy)-6-(3,4,5-trimethoxystyryl)phenol]
percent BAPC hydrolysis/cleavage (non-enzymatic) in phosphate buffer [2]: 0^c %

Molecule: COc1ccc(/C=C\c2cc(OC)c(OC)c(OC)c2)c(OC(C)(C)c2ccc([N+](=O)[O-])s2)c1O [compound 41, (Z)-6-Methoxy-2-((2-(5-nitrothiophen-2-yl)propan-2-yl)oxy)-3-(3,4,5-trimethoxystyryl)phenol]
spontaneous hydrolysis in pH 7.4 buffer ([2]; first 150 min): no apparent spontaneous hydrolysis | hydrolysis in pH 7.4 buffer ([2]; incubated 24–48 h): mostly hydrolyzed | percent BAPC hydrolysis/cleavage (non-enzymatic) in phosphate buffer [2]: 100%

Molecule: COc1ccc(/C=C\c2cc(OC)c(OC)c(OC)c2)cc1O [compound 42, combretastatin A-4]
inhibition of colchicine binding % inhibition ± SD ([3]; compound at 1 μM): 84±2% | inhibition of colchicine binding % inhibition ± SD ([3]; compound at 5 μM): 97±0.7%

Molecule: COc1ccc(/C=C\c2cc(OC)c(OC)c(OC)c2)cc1OC(C)(C)c1ccc([N+](=O)[O-])s1 [compound 45, (Z)-2-(2-(2-Methoxy-5-(3,4,5-trimethoxystyryl)phenoxy)propan-2-yl)-5-nitrothiophene]
tumor necrosis (H&E) ([4]; BLI-unresponsive tumor): 47% | tumor necrosis (H&E) ([4]; tumor showing a strong BLI signal response): 55% | decrease in light emission (BLI) ([5]; 4 h, two of three mice): > 80% | depression of light emission (BLI) ([5]; 24 h, the two responding tumors): > 75% | light emission (BLI) recovery ([5]; by 48 h, the two responding tumors): substantial recovery | stability in phosphate buffer ([2]; pH 7.4, 24 h): stable | percent BAPC cleavage by POR [6]: 25% | cleavage by POR supersomes ([6]; 24 h, anaerobic conditions): Complete cleavage

Molecule: (Z)-3-Methoxy-2-(2-(5-nitrothiophen-2-yl)propoxy)-6-(3,4,5-trimethoxystyryl)-phenyl-4-methylbenzenesulfonate [compound 23]
percent BAPC hydrolysis/cleavage (non-enzymatic) in phosphate buffer [2]: 0.84% | percent BAPC cleavage by POR [6]: 13.5%
